Square brackets hold non-standard residues; d marks the D form. Peptide text beside a SMILES is read from it. pT = C[C@@H](OP(=O)(O)O)[C@H](N)C(=O)O
Columns and labels:
[1] = molecular target: Pellino2 FHA domain, 15-275 (UniProt Q9HAT8); test: fluorescence polarization titration; settings: reference: pT141+3S peptide (native S144); sites S144
[2] = molecular target: T1, Pellino1 FHA domain (amino acids 2–287) (Mus musculus, UniProt Q8C669); test: Fluorescence polarization peptide binding assay, Pellino1 FHA domain; settings: ratio of KD values
T1 sequence (Q8C669 2-287): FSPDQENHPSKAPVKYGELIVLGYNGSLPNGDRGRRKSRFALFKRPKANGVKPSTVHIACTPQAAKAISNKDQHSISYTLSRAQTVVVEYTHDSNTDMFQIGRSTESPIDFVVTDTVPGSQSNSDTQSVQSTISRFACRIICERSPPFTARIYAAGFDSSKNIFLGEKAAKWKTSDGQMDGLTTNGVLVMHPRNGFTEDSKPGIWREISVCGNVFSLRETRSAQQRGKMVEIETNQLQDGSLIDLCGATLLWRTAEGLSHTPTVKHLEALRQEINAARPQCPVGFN
Outline: (§1)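 His6-tagged FHA domains were expressed in E. coli BL21(DE3) pLys. The tag was removed with TEV during dialysis (4 °C for Pellino1, 22 °C for Pellino3a/3b), then cation exchange (pH 6 Pellino1/3b, pH 5.5 Pellino3a) and gel filtration. 50 nM N-terminally fluorescein-labelled phosphopeptide was titrated with 0–190 μM domain in PBS pH 7.4 at 25 °C. Baseline-corrected polarization was fit to a simple isotherm; mean KD from ≥3 experiments, expressed relative to pT141+3Y KD.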

[3] = molecular target: T2, Pellino2 FHA domain (amino acids 15–275 of Pellino2) (Homo sapiens, UniProt Q9HAT8); test: Fluorescence polarization peptide binding assay, Pellino2 FHA domain; settings: for fold change in KD relative to pT141+3Y (preference for the pTxxY motif): binding weaker than for pT141+3Y, Figure 4A
T2 sequence (Q9HAT8 15-275): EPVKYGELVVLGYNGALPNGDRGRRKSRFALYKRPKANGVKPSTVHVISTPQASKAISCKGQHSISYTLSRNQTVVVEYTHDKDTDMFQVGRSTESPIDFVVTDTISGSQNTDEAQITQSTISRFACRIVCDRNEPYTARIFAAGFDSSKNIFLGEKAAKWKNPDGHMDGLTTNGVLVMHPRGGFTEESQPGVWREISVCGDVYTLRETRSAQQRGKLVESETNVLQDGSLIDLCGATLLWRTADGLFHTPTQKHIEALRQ

[4] = molecular target: T3, Pellino3a FHA domain (amino acids 40–305) (Homo sapiens, UniProt Q8N2H9); test: Fluorescence polarization peptide binding assay, Pellino3a FHA domain; settings: ratio of KD values
T3 sequence (Q8N2H9 40-305): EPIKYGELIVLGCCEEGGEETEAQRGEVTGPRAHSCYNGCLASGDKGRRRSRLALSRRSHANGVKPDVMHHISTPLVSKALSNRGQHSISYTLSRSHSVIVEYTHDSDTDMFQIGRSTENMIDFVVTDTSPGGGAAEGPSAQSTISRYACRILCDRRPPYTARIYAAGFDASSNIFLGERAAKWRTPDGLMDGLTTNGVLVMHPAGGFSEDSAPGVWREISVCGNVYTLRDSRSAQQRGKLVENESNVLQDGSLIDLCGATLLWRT
Outline: as §1

[5] = molecular target: T4, Pellino3b FHA domain (amino acids 2–304) (Homo sapiens, UniProt Q8N2H9); test: Fluorescence polarization peptide binding assay, Pellino3b FHA domain; settings: ratio of KD values
T4 sequence (Q8N2H9 2-304 isoform Q8N2H9-2): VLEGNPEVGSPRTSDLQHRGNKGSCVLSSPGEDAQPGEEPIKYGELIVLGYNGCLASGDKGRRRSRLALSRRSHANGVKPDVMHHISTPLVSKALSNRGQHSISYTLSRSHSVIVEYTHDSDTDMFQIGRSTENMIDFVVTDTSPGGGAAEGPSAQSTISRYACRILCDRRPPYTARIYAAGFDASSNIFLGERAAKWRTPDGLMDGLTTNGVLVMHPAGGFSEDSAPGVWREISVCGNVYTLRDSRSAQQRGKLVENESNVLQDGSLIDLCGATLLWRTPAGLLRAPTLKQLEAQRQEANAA
Outline: as §1

Pellino2 = Pellino2 (UniProt Q9HAT8); test: GST pull-down from lysate, Xpress and pT blots; settings: reference: wild-type IRAK1-197; sites T141
[6] = molecular target: IRAK1pT141 peptide (amino acids 137–145 of IRAK1 with phosphothreonine at 141) (human) (UniProt P51617); test: fluorescence polarisation
Sequence of IRAK1pT141 peptide (amino acids 137–145 of IRAK1 with phosphothreonine at 141) (human) (P51617 whole entry, looked up, the tested form may be a part): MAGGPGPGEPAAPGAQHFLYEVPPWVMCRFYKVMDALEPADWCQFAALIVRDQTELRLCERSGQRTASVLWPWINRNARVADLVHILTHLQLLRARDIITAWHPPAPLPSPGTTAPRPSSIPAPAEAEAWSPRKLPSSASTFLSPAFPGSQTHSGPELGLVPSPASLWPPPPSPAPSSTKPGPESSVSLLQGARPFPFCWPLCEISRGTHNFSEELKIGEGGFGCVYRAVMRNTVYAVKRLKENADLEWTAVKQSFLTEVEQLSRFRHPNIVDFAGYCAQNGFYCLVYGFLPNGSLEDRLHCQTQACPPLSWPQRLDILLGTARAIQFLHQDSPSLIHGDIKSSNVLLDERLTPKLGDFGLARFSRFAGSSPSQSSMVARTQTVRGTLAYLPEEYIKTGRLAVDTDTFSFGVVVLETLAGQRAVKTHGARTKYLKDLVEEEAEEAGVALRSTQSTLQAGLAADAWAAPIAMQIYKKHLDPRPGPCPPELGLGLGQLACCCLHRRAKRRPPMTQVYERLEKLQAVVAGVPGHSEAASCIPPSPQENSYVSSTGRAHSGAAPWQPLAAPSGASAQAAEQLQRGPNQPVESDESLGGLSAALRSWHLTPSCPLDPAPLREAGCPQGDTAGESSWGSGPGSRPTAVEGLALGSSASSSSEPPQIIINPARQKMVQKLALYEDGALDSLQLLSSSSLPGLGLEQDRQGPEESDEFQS

[7] = molecular target: T5, Pellino2 FHA domain (amino acids 15–275 of Pellino2) (human, UniProt Q9HAT8 15-275); test: fluorescence polarisation
T5 sequence (looked up): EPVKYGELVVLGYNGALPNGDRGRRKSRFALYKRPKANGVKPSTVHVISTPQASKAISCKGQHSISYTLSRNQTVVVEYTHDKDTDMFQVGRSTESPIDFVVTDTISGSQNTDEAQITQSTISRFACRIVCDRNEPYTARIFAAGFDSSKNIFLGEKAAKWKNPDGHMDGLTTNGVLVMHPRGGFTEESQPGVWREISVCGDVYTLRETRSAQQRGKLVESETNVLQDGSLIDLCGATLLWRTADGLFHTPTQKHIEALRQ

[8] = molecular target: T6, Pellino1 FHA domain (amino acids 2–287, mouse) (mouse, UniProt Q8C669 2-287); test: fluorescence polarisation
T6 sequence (looked up): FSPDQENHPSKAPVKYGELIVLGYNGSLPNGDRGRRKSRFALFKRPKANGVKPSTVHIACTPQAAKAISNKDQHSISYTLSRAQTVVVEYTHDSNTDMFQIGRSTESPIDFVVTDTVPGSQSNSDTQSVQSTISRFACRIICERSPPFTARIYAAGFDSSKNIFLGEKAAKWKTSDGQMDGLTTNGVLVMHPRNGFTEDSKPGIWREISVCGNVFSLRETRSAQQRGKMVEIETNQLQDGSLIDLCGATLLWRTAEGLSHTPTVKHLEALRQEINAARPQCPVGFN

[9] = molecular target: T7, Pellino3b FHA domain (amino acids 2–304) (human, UniProt Q8N2H9-2 2-304); test: fluorescence polarisation
T7 sequence (looked up): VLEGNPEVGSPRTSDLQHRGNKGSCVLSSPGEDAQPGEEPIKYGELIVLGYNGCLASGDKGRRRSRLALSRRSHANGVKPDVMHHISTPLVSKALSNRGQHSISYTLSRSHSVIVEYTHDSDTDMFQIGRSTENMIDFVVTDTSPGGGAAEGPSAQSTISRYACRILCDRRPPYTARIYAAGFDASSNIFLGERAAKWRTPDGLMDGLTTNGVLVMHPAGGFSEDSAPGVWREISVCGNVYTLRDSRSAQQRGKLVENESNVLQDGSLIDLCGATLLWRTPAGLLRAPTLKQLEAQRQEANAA

[10] = molecular target: scrambled version of the pT141 peptide; test: fluorescence polarisation

Sequence of Pellino2 FHA domain, 15-275 (Q9HAT8 whole entry, looked up, the tested form may be a part): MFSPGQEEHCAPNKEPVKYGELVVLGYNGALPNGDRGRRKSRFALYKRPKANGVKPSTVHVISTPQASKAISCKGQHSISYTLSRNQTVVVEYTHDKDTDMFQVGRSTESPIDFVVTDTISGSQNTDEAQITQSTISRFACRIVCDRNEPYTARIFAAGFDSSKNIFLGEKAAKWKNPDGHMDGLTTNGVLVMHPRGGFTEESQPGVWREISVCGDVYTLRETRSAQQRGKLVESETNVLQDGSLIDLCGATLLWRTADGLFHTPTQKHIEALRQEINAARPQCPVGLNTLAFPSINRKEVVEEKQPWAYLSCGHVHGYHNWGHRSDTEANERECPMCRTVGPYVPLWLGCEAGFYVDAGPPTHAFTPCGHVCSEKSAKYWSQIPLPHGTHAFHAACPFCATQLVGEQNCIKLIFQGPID

In the case of “IRAK1 137-145 (from UniProt P51617) pT141+3D peptide”, the fold change (fold weaker KD) [1] is reported as 5.

For `CC(C)C[C@H](NC(=O)[C@H](Cc1ccccc1)NC(=O)[C@@H](NC(=O)[C@H](CO)NC(=O)[C@H](CO)NC(=O)[C@H](C)NC(=O)[C@H](CO)NC(=O)[C@@H](N)Cc1ccc(O)cc1)[C@@H](C)OP(=O)(O)O)C(=O)N[C@@H](CC(=O)O)C(=O)N1CCC[C@H]1C(N)=O` [IRAK1pT141+3D] (H-YSASS[pT]FLDP-NH2; N-terminus assumed), the “times weaker binding than for the pT141+3Y peptide” value (“times weaker binding than” below) [2] was “at least 13 times”, the “fold change in KD relative to pT141+3Y (preference for the pTxxY motif)” value [3] was 23 fold and the “times weaker binding than” value [4] was “at least 13 times”. The “times weaker binding than” value [5] was “at least 13 times”.

With IRAK1 1-197 (from UniProt P51617) T141A the “binding against the reference” value (Pellino2) was “weaker”.

With `CC(C)C[C@H](NC(=O)[C@H](Cc1ccccc1)NC(=O)[C@@H](NC(=O)[C@H](CO)NC(=O)[C@H](CO)NC(=O)[C@H](C)NC(=O)[C@H](CO)NC(=O)[C@@H](N)Cc1ccc(O)cc1)[C@@H](C)OP(=O)(O)O)C(=O)N[C@@H](Cc1ccc(O)cc1)C(=O)N1CCC[C@H]1C(N)=O` [IRAK1pT141+3Y] (H-YSASS[pT]FLYP-NH2; N-terminus assumed) the “KD fold stronger than that for pT141+3S” value ([3]; ratio of KD values) was 4.6 fold.

With “Pellino2 FHA domain (amino acids 15–275 of Pellino2) (from UniProt Q9HAT8 15-275) (domain or fragment)” the Kd [6] was 0.82 µM.

With `CC[C@H](C)[C@H](NC(=O)[C@H](CC(C)C)NC(=O)[C@H](Cc1ccccc1)NC(=O)[C@@H](NC(=O)[C@H](CO)NC(=O)[C@H](CO)NC(=O)[C@H](C)NC(=O)[C@H](CO)NC(=O)[C@@H](N)Cc1ccc(O)cc1)[C@@H](C)OP(=O)(O)O)C(=O)N1CCC[C@H]1C(N)=O` [IRAK1pT141+3I] (H-YSASS[pT]FLIP-NH2; N-terminus assumed) the “fold change in KD relative to pT141+3Y (preference for the pTxxY motif)” value [3] was 12 fold.

With fluorescein-YSSAS[pT]FLYP-NH2 (also: fluorescein: FITC or 5,6-FAM) [pT141+3Y peptide (IRAK1pT141 with tyrosine at position +3)] the Kd [7] was 0.18 µM, the Kd [8] was 0.77 µM and the binding result [9] was “binds”.

B1: Pellino2 FHA domain (amino acids 15–275 of Pellino2) (domain or fragment)
chain: EPVKYGELVVLGYNGALPNGDRGRRKSRFALYKRPKANGVKPSTVHVISTPQASKAISCKGQHSISYTLSRNQTVVVEYTHDKDTDMFQVGRSTESPIDFVVTDTISGSQNTDEAQITQSTISRFACRIVCDRNEPYTARIFAAGFDSSKNIFLGEKAAKWKNPDGHMDGLTTNGVLVMHPRGGFTEESQPGVWREISVCGDVYTLRETRSAQQRGKLVESETNVLQDGSLIDLCGATLLWRTADGLFHTPTQKHIEALRQ
For B1, the fold weaker affinity than for pT141 [10] was greater than 100 fold.

With fluorescein-YSSAS[pT]FLIP-NH2 (also: fluorescein: FITC or 5,6-FAM) [pT141+3I peptide (IRAK1pT141 with isoleucine at position +3)] the Kd [8] was 1.8 µM and the binding result [9] was “binds”.
